# Shown are actives, neighbours in structure and some others; about 4.1% of the full set was active somewhere.
# hERG protect – hERG rescue from dofetilide block, primary screen, cell-based, CHO-hERG, FluxOR thallium flux, dofetilide IC70; dofetilide IC70 present; activation (rescue from dofetilide block), less the hit threshold, % at 10 µM; 310,000 tested, 0.51% active; AID 1511, 2009;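 active = activation above the mean of controls blocked by dofetilide plus 5 SD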;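 note: thallium influx through hERG after potassium depolarization seen as dye fluorescence rise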
# KCNQ1 act – potentiators or activators of KCNQ1 channel, primary screen, cell-based, thallium flux, high-throughput | CHO-K1 KCNQ1, thallium flux FluxOR fluorescence; stronger effect = higher value | Potassium voltage-gated channel subfamily KQT member 1 (Homo sapiens), P51787 | 310,000 tested, 0.35% active | B-score at 10 µM;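 active = fluorescence ratio B-score, a plate-corrected score, at least three library SD, with initial intensity B-score within 5 SD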
# Target sequence (P51787 whole entry, looked up): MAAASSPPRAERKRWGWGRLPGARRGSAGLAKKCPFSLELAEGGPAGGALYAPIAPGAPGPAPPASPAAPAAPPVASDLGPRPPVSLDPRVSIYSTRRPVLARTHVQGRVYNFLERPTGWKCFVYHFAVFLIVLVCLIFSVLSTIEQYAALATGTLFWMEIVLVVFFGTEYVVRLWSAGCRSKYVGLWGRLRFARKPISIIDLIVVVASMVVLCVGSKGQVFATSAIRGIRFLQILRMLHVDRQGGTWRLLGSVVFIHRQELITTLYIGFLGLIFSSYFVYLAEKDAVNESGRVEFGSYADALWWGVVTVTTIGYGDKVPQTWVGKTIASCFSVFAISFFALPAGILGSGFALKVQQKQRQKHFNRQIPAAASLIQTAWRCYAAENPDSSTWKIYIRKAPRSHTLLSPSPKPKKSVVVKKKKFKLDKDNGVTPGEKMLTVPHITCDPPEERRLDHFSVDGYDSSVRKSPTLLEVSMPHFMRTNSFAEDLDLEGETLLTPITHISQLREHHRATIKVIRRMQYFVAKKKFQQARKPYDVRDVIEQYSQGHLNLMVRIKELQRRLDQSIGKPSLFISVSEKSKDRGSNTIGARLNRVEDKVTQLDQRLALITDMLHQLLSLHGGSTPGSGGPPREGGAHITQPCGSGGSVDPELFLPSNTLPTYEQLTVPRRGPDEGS
#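 assay system = CHO-K1 cells stably expressing KCNQ1 | medium = assay buffer, equal DMSO in all wells | timing = 37 °C overnight plating, 90-min dark dye load, 20-min compound pretreatment | measured by = kinetic FluxOR thallium fluorescence, 10-s 1-Hz baseline, 110-s post-stimulus read | measure = fluorescence change relative to baseline, converted to B score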
# KCNK3 inh – human KCNK3 channel inhibitors, primary screen, CHO cells, FluxOR thallium flux, B-score; B-score at 10 µM; FluxOR fluorescence; stronger effect = lower value; AID 602410, 2012; 340,000 tested, 0.84% active;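 active = B-score under library mean minus 4 SD, starting fluorescence ratio at most library mean plus 5 SD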;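 note: more negative B-score means stronger inhibition of thallium flux through KCNK3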
# Cl transport mod – KCC2 cotransporter modulators, thallium flux, primary screen, cell-based, HEK293 KCC2, FluoZin-2 fluorescence, MLSMR; 190,000 tested, 2.2% active; B-score of Tl+ flux slope (higher = more flux/activation; lower = inhibition) at 10 µM; KCC2 cells, thallium flux FluoZin-2 fluorescence; Solute carrier family 12 member 5 (Homo sapiens), Q9H2X9;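 active = thallium flux slope and its plate-corrected score both differing from the plate sample mean at a set confidence after two filtering rounds, in either direction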;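 note: slope of fluorescence scaled to starting intensity during 10 to 20 s after thallium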
# KCNQ1 inh – inhibitors of human KCNQ1 channel, primary screen, cell-based, thallium flux, high-throughput | 310,000 tested, 1.3% active | CHO-K1 KCNQ1, FluxOR thallium flux fluorescence; stronger effect = higher value | B-score at 10 µM;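 active = compounds whose thallium flux B-score, printed positive for inhibition, exceeds three library SD while starting fluorescence stays within three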;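 note: channel opened by potassium depolarization with thallium stimulus after 20 min compound exposure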
# KCNK9 block – KCNK9 potassium channel inhibitors, primary screen, HEK293 cells, thallium flux | Potassium channel subfamily K member 9 (Homo sapiens), Q9NPC2 | FluxOR thallium flux fluorescence; stronger effect = lower value | B-score at 10 µM | 310,000 tested, 1.2% active | AID 488922, 2010;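 active = ratio B-score over 3 SD below the library mean, with starting fluorescence within 5 SD of its mean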;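 note: negative B-score means less thallium flux so channel inhibition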
# An asterisk follows results filed as active; i = inactive; . = no result shown.
SMILES,hERG protect,KCNQ1 act,KCNK3 inh,Cl transport mod,KCNQ1 inh,KCNK9 block
OCCCNCc1ccc(N(c2ccccc2)c2ccccc2)cc1,-9.1,i,i,.,i,i
O=C(NC1CC1)C1CCC(=O)N1C1CCCC1 (stereo not given),5.2*,i,i,0.143,i,i
Cc1ccc(-c2nc(SC(C)C(=O)c3c(N)n(C)c(=O)n(C)c3=O)n[nH]2)cc1 (stereo not given),-12.0,i,i,.,i,i
Cc1ccc(C(=O)Sc2cccccc2=O)cc1,5.5*,15*,i,.,i,i
O=C(Nc1cscc1S(=O)(=O)c1ccc(Cl)cc1)c1ccccc1Cl,-10.7,i,i,-0.854,i,i
COc1ccc(CN2CC(C(=O)NCCC(C)C)CC2=O)cc1 (stereo not given),-9.2,i,i,0.515,i,i
COc1cccc(Cn2cnc3c(NS(=O)(=O)c4ccc(Cl)cc4)c(C)c(C)cc32)c1,-7.3,i,i,.,i,i
O=C(CSc1nc2ccccc2[nH]1)Nc1cc(C(F)(F)F)ccc1N1CCOCC1,-11.4,i,i,-0.0509,i,i
COc1ccc(-c2csc(N(C)C(=O)c3cccs3)n2)cc1,-9.5,i,i,-0.437,i,i
CCn1cc(C(=O)OCC(=O)OC2CC(C)CCC2C(C)C)c(=O)c2ccc(C)nc21 (stereo not given),-18.2,i,-11.1*,.,i,i
Clc1ccc2c(N/N=C/c3cccc(Br)c3)ccnc2c1,-3.3,i,i,0.538,9*,i
S=C(NCc1ccc2[nH]c3c(c2c1)CCCC3)Nc1ccccc1,-7.9,i,i,-0.291,i,i
c1ccc(CN(Cc2cccs2)C(c2cccs2)c2nnnn2C2CCCC2)cc1 (stereo not given),-6.5,i,i,0.854,i,-7.54*
CC1CCC2(CC1)NC(=O)N(CC(=O)N1CCN(c3ccccc3)CC1)C2=O (stereo not given),.,.,i,.,.,.
CCOC(=O)c1cnc2c(C)c(C)ccc2c1NCCN1CCOCC1,-1.4,i,i,.,i,i
Cc1ccc(CCNC(=O)C2CCC(=O)N(Cc3ccccc3F)C2)o1 (stereo not given),-9.6,i,i,.,i,i
CN1CC(c2ccccn2)C2(SC(=S)N(Cc3ccccc3)C2=O)C12C(=O)Nc1ccccc12 (stereo not given),-10.7,i,i,-0.00773,6*,i
CC1Cc2ccccc2N1c1nc(C2CC2)nc2c1nnn2Cc1ccccc1 (stereo not given),-5.4,i,i,0.365,6*,i
CC(C)c1ccc(NC(=S)Nc2ccc(OC(F)(F)F)cc2)cc1,-9.3,i,i,0.567,10*,i
Cc1ccc(C)c(-c2nnc(NC(=O)Cc3ccccc3)o2)c1,-4.4,i,i,.,i,i
Cc1sc2nc[nH]c(=S)c2c1-c1ccccc1,20.3*,12*,i,30.7*,i,i
O=c1c2cc3c(nc2[nH]c(=S)n1-c1ccccc1)CCCC3,-3.6,i,i,5.92,i,i
Cc1ccc(/C=N/NC(=O)CC2N=C(Cc3ccccc3)NNC2=O)cc1 (stereo not given),5.2*,i,i,-0.136,i,i
O=Cc1[nH]c2ccccc2c1N(C(=O)CCl)c1ccc([N+](=O)[O-])cc1,-26.9,i,i,-0.0679,9*,i
Cc1ccc(C)c(S(=O)(=O)NCc2ccncc2)c1,-8.9,i,i,0.375,i,i
SMILES,hERG protect,KCNQ1 act,KCNK3 inh,Cl transport mod,KCNQ1 inh,KCNK9 block
O=c1c2c3c(sc2n(CCN2CCCC2)c(=O)n1Cc1ccco1)CCCCC3,-8.2,i,i,-0.108,i,i
COc1ccc(NC(=O)CSc2ncccn2)cc1S(=O)(=O)N1CCCCC1,.,.,i,.,.,.
Cc1onc(-c2ccccc2)c1C(=O)NNC(=S)NC(=O)c1ccc(Br)cc1,-16.1,34*,i,19.6*,i,i
CCc1nc2ccccc2c(C(=O)OCC(=O)Nc2cccc(S(=O)(=O)N3CCOCC3)c2)c1C,-12.2,i,-9.03*,-0.696,i,i
COc1ccc(C(=O)CC(=O)C(=O)Nc2ccc(C)c(Cl)c2)cc1,16.6*,9*,i,.,i,i
FC(F)(F)Oc1ccc(NC(=S)Nc2ccc(OC(F)(F)F)cc2)cc1,-17.6,i,i,-1.12,10*,i
O=C(Nc1ccc(Oc2ccc(NC(=O)Nc3ccc([N+](=O)[O-])cc3)cc2)cc1)Nc1ccc([N+](=O)[O-])cc1,-18.0,i,i,0.788,8*,i
COC(=O)[C@@H](c1ccccc1)N(C)S(=O)(=O)c1cccc(S(=O)(=O)N(C)[C@@H](C(=O)OC)c2ccccc2)c1,-2.6,i,i,.,i,-7.05*
C/C(=N\NC(N)=S)c1cc(-c2ccccc2)c(-c2ccccc2)s1,-11.0,i,i,.,i,-8.03*
Cc1ccc(C2NC(c3ccc(C)cc3)C(C)C(=O)C2C)cc1 (stereo not given),-9.7,i,i,0.715,i,-7.02*
C/C(=N\NC(=S)NCCc1ccccc1)c1ccc(C#N)cc1,-7.3,i,i,0.51,i,i
COc1ccc(-c2nn(-c3ccccc3)cc2C(=O)OCC(=O)c2ccc(C)c([N+](=O)[O-])c2)cc1,-14.5,i,i,2.45,8*,i
O=C(Nc1ccccn1)c1ccc2nc(-c3ccccc3)c(-c3ccccc3)nc2c1,-32.6,i,.,0.0513,i,i
Cn1nc(-c2ccccc2)c(CSc2ccccc2Cl)c1Cl,-3.8,i,i,-0.0729,i,-7.61*
COc1ccccc1/C=N/N1C(=O)c2cccc3cccc(c23)C1=O,7.2*,i,i,0.081,i,i
Cc1ccc(C(=O)OCC(=O)NCCc2ccccc2)cc1C,.,.,i,.,.,.
CCCCCCCCCCCCCC(=O)NO,.,.,i,.,.,.
O=c1[nH]n(Cc2ccccc2)c2ccccc12,-13.0,i,i,.,i,i
C[C@@H]1CC=C[C@H]2[C@H]1C(=O)N(Cc1ccccc1)[C@H]2c1ccoc1,-15.2,i,i,-1.73,i,i
